According to ChEMBL document CHEMBL2390869, “Evolution of novel tricyclic CRTh2 receptor antagonists from a (E)-2-cyano-3-(1H-indol-3-yl)acrylamide scaffold” (Bioorg Med Chem Lett, 2013):

Biological target: T1, Prostaglandin D2 receptor 2 (Homo sapiens, UniProt Q9Y5Y4)
T1 sequence (Q9Y5Y4 whole entry): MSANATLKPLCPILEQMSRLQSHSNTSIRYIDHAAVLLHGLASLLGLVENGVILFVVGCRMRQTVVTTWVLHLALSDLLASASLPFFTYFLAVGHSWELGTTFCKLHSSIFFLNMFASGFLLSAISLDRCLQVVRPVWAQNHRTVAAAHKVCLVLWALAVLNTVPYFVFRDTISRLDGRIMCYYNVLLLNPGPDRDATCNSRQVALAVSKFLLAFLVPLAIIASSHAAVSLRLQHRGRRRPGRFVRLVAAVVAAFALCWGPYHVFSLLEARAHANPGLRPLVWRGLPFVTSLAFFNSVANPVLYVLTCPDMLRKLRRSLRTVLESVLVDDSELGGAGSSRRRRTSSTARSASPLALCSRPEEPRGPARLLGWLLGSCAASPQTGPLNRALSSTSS
Assay: Displacement of [3H]PGD2 from human CRTh2 receptor
Procedure, shortened: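 Human CRTh2 binding assay run in assay buffer. IC50 reported as the mean of at least three experiments.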

Row | SMILES | IC50 [µM]
1 | Cc1cccc2c1c(/C=C(\C#N)C(=O)N(C)c1ccccc1)cn2CC(=O)O | 0.01
2 | N#C/C(=C\c1cn(CC(=O)O)c2ccccc12)C(=O)Nc1cccc(Br)c1 | 0.5
3 | N#C/C(=C\c1cn(CC(=O)O)c2ccccc12)C(=O)Nc1ccccc1 | 0.43
4 | N#C/C(=C\c1cn(CCC(=O)O)c2ccccc12)C(=O)Nc1ccccc1 | 5.9
5 | N#C/C(=C\c1cn(CCCC(=O)O)c2ccccc12)C(=O)Nc1ccccc1 | 2.6
6 | C/C(=C(/C#N)C(=O)Nc1ccccc1)c1cn(CC(=O)O)c2ccccc12 | 0.51
7 | O=C(O)Cn1cc(/C=C(\Cl)C(=O)Nc2ccccc2)c2ccccc21 | 0.56
8 | O=C(O)Cn1cc(/C=C/C(=O)Nc2ccccc2)c2ccccc21 | 4.4
9 | CN(C(=O)/C(C#N)=C/c1cn(CC(=O)O)c2ccccc12)c1ccccc1 | 0.015
10 | CCCCN(C(=O)/C(C#N)=C/c1cn(CC(=O)O)c2ccccc12)c1ccccc1 | 0.02
11 | N#C/C(=C\c1cn(CC(=O)O)c2ccccc12)C(=O)N(c1ccccc1)C1CCCCC1 | 0.03
12 | N#C/C(=C\c1cn(CC(=O)O)c2ccccc12)C(=O)N(Cc1ccccc1)c1ccccc1 | 0.03
13 | N#C/C(=C\c1cn(CC(=O)O)c2ccccc12)C(=O)N(CCc1ccccc1)c1ccccc1 | 0.01
14 | N#C/C(=C\c1cn(CC(=O)O)c2ccccc12)C(=O)N1CCc2ccccc21 | 0.06
15 | N#C/C(=C\c1cn(CC(=O)O)c2ccccc12)C(=O)N1Cc2ccccc2Cc2ccccc21 | 0.007
16 | CN(C(=O)/C(C#N)=C/c1cn(CC(=O)O)c2cccc(F)c12)c1ccccc1 | 0.01

Row | SMILES | IC50 [µM]
17 | CN(C(=O)/C(C#N)=C/c1cn(CC(=O)O)c2ccc(F)cc12)c1ccccc1 | 0.01
18 | CN(C(=O)/C(C#N)=C/c1cn(CC(=O)O)c2cc(F)ccc12)c1ccccc1 | 0.045
19 | CN(C(=O)/C(C#N)=C/c1cn(CC(=O)O)c2c(F)cccc12)c1ccccc1 | 0.1
20 | CN(C(=O)/C(C#N)=C/c1cn(CC(=O)O)c2cccc(Cl)c12)c1ccccc1 | 0.005
21 | CN(C(=O)/C(C#N)=C/c1cn(CC(=O)O)c2ccc(Cl)cc12)c1ccccc1 | 0.007
22 | CN(C(=O)/C(C#N)=C/c1cn(CC(=O)O)c2cc(Cl)ccc12)c1ccccc1 | 0.29
23 | CN(C(=O)/C(C#N)=C/c1cn(CC(=O)O)c2c(Cl)cccc12)c1ccccc1 | 0.05
24 | Cc1ccc2c(c1)c(/C=C(\C#N)C(=O)N(C)c1ccccc1)cn2CC(=O)O | 0.007
25 | Cc1ccc2c(/C=C(\C#N)C(=O)N(C)c3ccccc3)cn(CC(=O)O)c2c1 | 0.69
26 | Cc1cccc2c(/C=C(\C#N)C(=O)N(C)c3ccccc3)cn(CC(=O)O)c12 | 0.14
27 | O=C(O)Cn1c2ccccc2c2cc(C(=O)Nc3ccccc3)ccc21 | 0.49
28 | O=C(O)Cn1c2c(c3ccccc31)CN(C(=O)Nc1ccccc1)CC2 | 0.43
29 | O=C(O)Cn1c2c(c3ccccc31)CN(C(=O)Cc1ccccc1)CC2 | 0.2
30 | CC(=O)N1CCc2c(c3ccccc3n2CC(=O)O)C1 | 1.6
31 | CCCCCC(=O)N1CCc2c(c3ccccc3n2CC(=O)O)C1 | 0.21
32 | O=C(O)Cn1c2c(c3ccccc31)CC(C(=O)Nc1ccccc1)CC2 (racemic) | 0.145

Biological target: T1, Prostaglandin D2 receptor 2
Assay: Antagonist activity at PGD2-induced human CRTh2 receptor activation expressed in HEK293 cells assessed as intracellular Ca2+ liberation by FLIPR assay
Assay type: functional, cell-based
Procedure, shortened: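 HEK-293 cells stably expressing human CRTh2 were stimulated with PGD2. Antagonism of intracellular Ca2+ liberation was read by FLIPR. IC50 is the mean of at least three experiments.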

Row | SMILES | IC50 [µM]
33 | N#C/C(=C\c1cn(CC(=O)O)c2ccccc12)C(=O)Nc1cccc(Br)c1 | 0.6
